Assay results taken from ChEMBL document CHEMBL1137402, “Synthesis and biological evaluation of 2-(3',4',5'-trimethoxybenzoyl)-3-amino 5-aryl thiophenes as a new class of tubulin inhibitors” (J Med Chem, 2006).
Active and inactive are the calls of the source. The calls are words filed in the database; no cut-off is given here.

Columns and labels:
Tubulin = experiment: Inhibition of tubulin polymerization; assay type: functional, Homo sapiens
Method in brief: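 Tubulin assembly assay with tubulin at 10 µM. IC50 taken for inhibition of polymerization.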

L1210 = experiment: Antiproliferative activity against mouse L1210 cells; assay type: functional, cell-based
Method in brief: (§1)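 Tumor cell proliferation assay. IC50 is the compound concentration giving 50% inhibition of proliferation, taken from dose-response curves. Reported as mean ± SE from at least three independent experiments.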

MOLT-4 = experiment: Antiproliferative activity against human Molt4/C8 cells; assay type: functional, cell-based; method in brief: as §1
CCRF-CEM = experiment: Antiproliferative activity against human CEM cells; assay type: functional, cell-based
Tubulin (Homo sapiens) = Tubulin (Homo sapiens) (UniProt P68371+Q9H4B7+P0DPH7+P68366+Q13509+Q71U36+P04350+Q3ZCM7+P07437+P68363+Q9BQE3+Q6PEY2+Q13885+Q9BVA1+Q9BUF5); experiment: Inhibition of [3H]colchicine binding to tubulin at 1 uM; assay type: protein-complex assay
Method in brief: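 Binding of [3H]colchicine to tubulin. Tubulin at 1 µM, [3H]colchicine at 5 µM, inhibitor at 1 µM. Read-out is percent inhibition of colchicine binding.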

FM3A = experiment: Antiproliferative activity against mouse FM3A cells; assay type: functional, cell-based
HL-60 [1] = experiment: Induction of apoptosis in HL60 cells by arrest at sub G0/G1 phase at 15 nM; assay type: functional, cell-based; conditions: Homo sapiens
Method in brief: (§2)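 HL60 acute myeloblastic leukemia cells exposed to compound for 24 h, then stained with propidium iodide and analyzed by flow cytometry. Populations scored in sub-G0-G1 (apoptotic), G0-G1, S and G2-M phases, relative to untreated control cells.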

HL-60 [2] = experiment: Cell cycle arrest in HL60 cells by accumulation at G2/M phase at 15 nM; assay type: functional, cell-based; conditions: Homo sapiens; method in brief: as §2
HL-60 [3] = experiment: Cell cycle arrest in HL60 cells by accumulation at G2/M phase at 8 nM; assay type: functional, cell-based; conditions: Homo sapiens; method in brief: as §2
HL-60 [4] = experiment: Cell cycle arrest in HL60 cells by accumulation at S phase at 8 nM; assay type: functional, cell-based; conditions: Homo sapiens; method in brief: as §2
HL-60 [5] = experiment: Induction of apoptosis in HL60 cells by arrest at sub G0/G1 phase at 8 nM; assay type: functional, cell-based; conditions: Homo sapiens; method in brief: as §2
HL-60 [6] = experiment: Cell cycle arrest in HL60 cells by accumulation at G2/M phase at 40 nM; assay type: functional, cell-based; conditions: Homo sapiens; method in brief: as §2
HL-60 [7] = experiment: Cell cycle arrest in HL60 cells by accumulation at G2/M phase at 20 nM; assay type: functional, cell-based; conditions: Homo sapiens; method in brief: as §2
HL-60 [8] = experiment: Cell cycle arrest at HL60 cells by accumulation at sub G0/G1 phase at 20 nM; assay type: functional, cell-based; conditions: Homo sapiens; method in brief: as §2

IC50 (Tubulin)	IC50 (L1210)	IC50 (MOLT-4)	IC50 (CCRF-CEM)	inhibition (Tubulin (Homo sapiens))	Compound	IC50 (FM3A)	other results
0.86 µM					COc1cc(C(=O)c2cc(-c3ccc(F)cc3)sc2N)cc(OC)c1OC		
1.5 µM	0.02 µM	0.012 µM	0.015 µM	70%	COc1cc(C(=O)c2sc(-c3ccc(F)cc3)cc2N)cc(OC)c1OC	0.016 µM	
1.2 µM					COc1cccc(-c2cc(C(=O)c3cc(OC)c(OC)c(OC)c3)c(N)s2)c1		
	> 10 µM	> 10 µM	> 10 µM		COc1cc(C(=O)c2sc(-c3ccc(-c4ccccc4)cc3)cc2N)cc(OC)c1OC	> 10 µM	
0.64 µM	0.022 µM	0.017 µM	0.016 µM	81%	COc1cccc(-c2cc(N)c(C(=O)c3cc(OC)c(OC)c(OC)c3)s2)c1	0.036 µM	
	0.18 µM	0.088 µM	0.11 µM		COc1cc(C(=O)c2sc(-c3ccncc3)cc2N)cc(OC)c1OC	0.15 µM	
0.97 µM	0.011 µM	0.0075 µM	0.0059 µM	74%	COc1cc(C(=O)c2sc(-c3cccc([N+](=O)[O-])c3)cc2N)cc(OC)c1OC	0.017 µM	Activity (HL-60 [1]): Active; Activity (HL-60 [2]): Active
	0.093 µM	0.077 µM	0.07 µM		COc1cc(C(=O)c2sc(-c3ccc(Cl)cc3)cc2N)cc(OC)c1OC	0.09 µM	
	0.1 µM	0.11 µM	0.099 µM		COc1cc(C(=O)c2sc(-c3ccc([N+](=O)[O-])cc3)cc2N)cc(OC)c1OC	0.064 µM	
	2.3 µM	1.2 µM	0.84 µM		COc1cc(C(=O)c2sc(-c3cc(OC)c(OC)c(OC)c3)cc2N)cc(OC)c1OC	3.5 µM	
	0.4 µM	0.19 µM	0.15 µM		COc1cc(C(=O)c2sc(-c3ccc(I)cc3)cc2N)cc(OC)c1OC	0.42 µM	
	0.26 µM	0.27 µM	0.29 µM		COc1cc(C(=O)c2sc(-c3ccc(Cl)c(Cl)c3)cc2N)cc(OC)c1OC	0.4 µM	
1.1 µM					COc1ccc(-c2cc(C(=O)c3cc(OC)c(OC)c(OC)c3)c(N)s2)cc1		
	0.1 µM	0.092 µM	0.086 µM		COc1cc(C(=O)c2sc(-c3ccc(Br)cc3)cc2N)cc(OC)c1OC	0.15 µM	
1.1 µM	0.04 µM	0.02 µM	0.02 µM	53%	COc1ccc(-c2cc(N)c(C(=O)c3cc(OC)c(OC)c(OC)c3)s2)cc1OC	0.072 µM	
1.2 µM	0.011 µM	0.0053 µM	0.0045 µM	81%	COc1cc(C(=O)c2sc(-c3ccccc3)cc2N)cc(OC)c1OC	0.013 µM	Activity (HL-60 [3]): Active; Activity (HL-60 [4]): Active; Activity (HL-60 [5]): Active; Activity (HL-60 [6]): Active
1.3 µM	0.012 µM	0.0088 µM	0.0096 µM	81%	COc1cc(C(=O)c2sc(-c3ccsc3)cc2N)cc(OC)c1OC	0.0037 µM	Activity (HL-60 [7]): Active; Activity (HL-60 [8]): Active
	0.37 µM	0.25 µM	0.27 µM		COc1cc(C(=O)c2sc(-c3ccc(C(F)(F)F)cc3)cc2N)cc(OC)c1OC	0.54 µM	
0.8 µM				90%	COc1cc(C(=O)c2cc(-c3ccc(C)cc3)sc2N)cc(OC)c1OC		
	0.59 µM	0.24 µM	0.27 µM		CCOc1ccc(-c2cc(N)c(C(=O)c3cc(OC)c(OC)c(OC)c3)s2)cc1	0.51 µM	
1.1 µM	0.018 µM	0.016 µM	0.015 µM	80%	COc1cc(C(=O)c2sc(-c3ccc(C)cc3)cc2N)cc(OC)c1OC	0.016 µM	
1.2 µM	0.02 µM	0.017 µM	0.016 µM	76%	COc1cc(C(=O)c2sc(-c3ccccc3Cl)cc2N)cc(OC)c1OC	0.034 µM	
1.1 µM	0.045 µM	0.018 µM	0.019 µM	60%	COc1ccc(-c2cc(N)c(C(=O)c3cc(OC)c(OC)c(OC)c3)s2)cc1	0.031 µM	
1.2 µM	0.0098 µM	0.0089 µM	0.0094 µM	80%	COc1cc(C(=O)c2sc(-c3cccs3)cc2N)cc(OC)c1OC	0.0017 µM	Activity (HL-60 [7]): Active; Activity (HL-60 [8]): Active
1.3 µM				77%	COc1cc(C(=O)c2cc(-c3ccccc3)sc2N)cc(OC)c1OC		

Compound	IC50 (Tubulin)	IC50 (L1210)	IC50 (MOLT-4)	IC50 (CCRF-CEM)	inhibition (Tubulin (Homo sapiens))	IC50 (FM3A)	other results
COc1ccc(/C=C\c2cc(OC)c(OC)c(OC)c2)cc1O [COMBRETASTATIN A4]		0.0028 µM	0.0016 µM				
